Results filed as inconclusive are left out.
Test system: S. cerevisiae W303 JC-1 mitochondrial potential, flow cytometry
Test: yeast mitochondrial potential disruption, JC-1 dye – flow cytometry, single point, powder samples, mechanism study for antifungal respiration inhibitor project (AID 624062)
Settings: hits give high values
Summary of the method: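 Test system: Saccharomyces cerevisiae strain W303-1a, whole yeast cells | Quantity: Yeast culture diluted to OD600 of 0.1 | Medium: Glucose (2%) SD-CSM medium | Also added: JC-1 dye at 1 µg/mL | Times: 90 min pre-growth, then 4 h compound exposure, both 30 °C | Technique: Flow cytometry of JC-1 red and green emission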

SMILES: CCOC(=O)N1C(=O)C2(CCCCC2)N(c2ccc(C)cc2)C1=S
- mitochondrial depolarization score: 18.6
